In the EternaBench riboswitch data:

System: MS2 coat protein
Assay: apparent Kd, MS2 coat protein; higher = weaker binding; RNA-MaP array; FMN 200 µM where present
How it was run: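 Stalled E. coli RNA polymerase transcribed each design on Illumina sequencing-chip clusters. The clusters were titrated with SNAP-549-labelled MS2 coat protein, starting at 0.7 or 1.5 nM and doubling up to 3 µM, first without ligand and then with constant ligand, in 100 mM Tris-HCl pH 7.5, 80 mM KCl, 4 mM MgCl2, BSA, DTT, yeast tRNA and Tween-20. Green signal was normalised to red-channel RNA signal and to the control-cluster median Fmax. The apparent Kd is the median of filtered binding-curve fits made for each cluster.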

[1] = designed as: OFF switch for flavin mononucleotide, no ligand
[2] = ligand present: flavin mononucleotide, designed as: OFF switch for flavin mononucleotide
[3] = designed as: ON switch for flavin mononucleotide, no ligand
[4] = ligand present: flavin mononucleotide, designed as: ON switch for flavin mononucleotide

| Sequence | apparent Kd [1] [nM] | apparent Kd [2] [nM] | apparent Kd [3] [nM] | apparent Kd [4] [nM] |
| --- | --- | --- | --- | --- |
| AGAUCACAUGAGGAUCACCCAUGUCAGGAUAUGAUACUAUGUACUUCGGUACAUAGUAUCAGAAGGGAUAUGAA | 95.2 | 193 | – | – |
| AGAUGACGAUGUUAUCUUCGUCGGACAUGAGGAUCACCCAUGUAGGAUAUGCUACUCAAAGAGUAGCAGAAGGACAUGUGUCUU | 37.4 | 245 | – | – |
| AGAUGAUGAUGUUAUCUUCGUCGGACAUGAGGAUCACCCAUGUAGGAUAUGCUACUCAAAGAGUAGCAGAAGGACAUGUAUCUU | 25.4 | 113 | – | – |
| AGAUGCAUGUAGAAGGGAGGAUCACCAGUGUACUCAGGAUAUACAUGUGGUGACAUGAGGAUCACCCAUGUAUGCCAGAAGUUC | – | – | 172 | 116 |
| AGAUUCAUGGCCCGUUCGGGCCCACAUGAGGAUCACCCAUGUGAGGAUAUGAUGUACCUGAUUCAUCAGAAGGCGCAUGCGAAA | 7.32 | 20.5 | – | – |
| AGAUUUGUACAUGAGGAUCACCCAUGUUAAUAGGUGGUUGUCAGAAGGCAUUAAUAGAGAUUUAAUGAGGAUAUGAAUUAACAA | – | – | 903 | 593 |
| AGCAAAUCAGGAUAUGUACUGGACGACAUGAGGAUCACCCAUGUGAUUCAGUGCGCGAGAACAGAAGGGAUUCGCU | 17.4 | 42.8 | – | – |
| AGCACGAAAGUGCAACGAUGUACGAGAAGGACAUGAGGAUCACCCAUGUAAGCAGUAACUGCAAUGUAGGAUAUCGUACAUCGA | 8.41 | 12 | – | – |
| AGCAUGCUAGGAUAUACGAAACAUUAGGGUUCGUCGUAUGAACAUGAGGAUCACCCAUGUAGAAGGAGCGUGCA | 18 | 36.2 | – | – |
| AGCAUGCUAGGAUAUACGAAACAUUAGGGUUCUUUGUAUGAACAUGAGGAUCACCCAUGUAGAAGGAGCGUGCA | 109 | 170 | – | – |
| AGCAUGUGAGGAUAUGCAGACUCCGGUAAAUCUGGAGUCCGGUAGAAGGCACAUGAGGAUCACCCAUGUGAGAU | 43.4 | 119 | – | – |
| AGCGGAUUGUAGAAGGGUGACAUGAGGAUCACCCAUGUUCAAAUGCGAUUUACGGUAAUUGAUCCACAGGAUAUACAGUCCGAG | – | – | 905 | 178 |
| AGCGGCGCAGACCACCGCAAAACCAGAAGGACAUGAGGAUCACCCAUGUAACAAAACAGGGCGAUGUAGGAUAUGGCAGACCCA | 13 | 13.7 | – | – |
| AGCGGCGCGGGCCACCGCAAAACCAGAAGGACAUGAGGAUCACCCAUGUAACAAAACAGGGCGGUGUAGGAUAUGGCAGACCCG | 14.7 | 23.8 | – | – |
| AGCGGCGCGGGCCACCGCAGGACCAGAAGGACAUGAGGAUCACCCAUGUAGCAGAACAGGGCGGUGUAGGAUAUGGCAGGCUCG | 22.5 | 51.6 | – | – |
| AGCGUAUGAACAUGAGGAUCACCCAUGUAAACGGAAACGAAUGAGGAUAUCGAUAGCAAAGCUAUCGAGAAGGCAUGGGACGCU | – | – | 159 | 36.4 |
| AGCGUGUAAGGAUAUACGUCGGAUAGCGAAUACUGUCCCUAGUAGAAGGUACAUGAGGAUCACCCAUGUGUCCA | 23.9 | 51.8 | – | – |
| AGCUACGUUUCGUAGCAGCUAGGUGAGGAUAUUCAAUUUUUCACAUGAGGAUCACCCAUGUAUGUGAAGAAGGCGCCUAGAAAC | – | – | 10.8 | 5.07 |
| AGCUACGUUUCGUAGCAGUGUCAUCGAGAAGGCCUCAUAACAUGAGGAUCACCCAUGUUUGCAUGGGAGGAUAUCGAUGAUACA | – | – | 206 | 56.4 |
| AGCUACGUUUCGUAGCAGUGUCAUCGAGAAGGCUCAUAAACAUGAGGAUCACCCAUGUAAACAUGGGAGGAUAUCGAUGAUACA | – | – | 39.6 | 6.5 |
| AGCUAGUCAGGAUAUACGAAAAUGUCCGAAGCUGAGAAGGGACAUGAGGAUCACCCAUGUAGAAGGGACUAGCA | 102 | 264 | – | – |
| AGCUAGUCAGGAUAUACGUACAUGUCAUUAGACGUGAAGGGACAUGAGGAUCACCCAUGUAGAAGGGACUAGCA | 40 | 164 | – | – |
| AGCUCCGCGGCCACUUAUUGUGCACAUGAGGAUCACCCAUGUCAGGAUAUCCUUGAGCCUCACAAGGAGAAGGGACAUAAGGUU | 643 | 334 | – | – |
| AGCUGGUGACAGCAUCCAUCAAAACAUGAGGAUCACCCAUGUAGAAGGCUGUACGGUUACCGUACAGAGGAUAUACAAUGAUGC | 13.8 | 31.8 | – | – |
| AGCUGGUGACAGCAUCGAGCAAAACAUGAGGAUCACCCAUGUAGAAGGCUGUACGGUUACCGUACAGAGGAUAUACAAAGCUCG | 6.35 | 8.14 | – | – |
| AGCUGUGGCCGAGGAUAUCUGUUCCAUAAAACCGAAAUAUAAUCGGACAUGAGGAUCACCCAUGUAGAGAAGGCGGUCUCAGCA | 23.9 | 26.4 | – | – |
| AGCUUCGAAGGAUAUCCAGGUCCAGACAUGAGGAUCACCCAUGUGGUGAAGACGUUACCCGGAGAAGGUUGUGAGU | 70.5 | 61.7 | – | – |
| AGGAAGUGAGGAUAUGCAGUAGCUAGUGGACGCUAGCACAUGUAGAAGGCACAUGAGGAUCACCCAUGUUUAAA | 30.5 | 28.3 | – | – |

| Sequence | apparent Kd [1] [nM] | apparent Kd [2] [nM] | apparent Kd [3] [nM] | apparent Kd [4] [nM] |
| --- | --- | --- | --- | --- |
| AGGAGAAAUGUAGGAUAUGGGCGGGUAUAUGGGCAAAGCGCAUAUACCCGCCCAGAAGGACAUGAGGAUCACCCAUGUUUCCCU | 12.2 | 13.3 | – | – |
| AGGAGGUCAGGAUAUGCUGCUCGUCACUUGCGUGAUGAGUAGCAGAAGGGACAUGAGGAUCACCCAUGUAAAAA | 52.6 | 88.7 | – | – |
| AGGAGGUCAGGAUAUGCUGCUCGUCACUUGCGUGAUGAGUAGCAGAAGGGACAUGAGGAUCACCCAUGUAAAGA | 55.7 | 95.7 | – | – |
| AGGAGUUUGUAGAAGGACGACUAUUAAGUUUUCGUAGGAUAUACUAUUUACAUGAGGAUCACCCAUGUUUAAAUGGAACAAUGU | 7.85 | 9.08 | – | – |
| AGGAUAAGAAGAACUAUCCAUUGUACAGAAGGCCAACAUGAGGAUCACCCAUGUAAGAAAAGGAUGGAGGAUAUGUAUAGGGCC | – | – | 37.3 | 19.8 |
| AGGCACAUCGGAGGAUAUCAUGUAAAUACAUGAGGAUCACCCAUGUCGAUGGAGACAUCGGAGAUUGAGAAGGCCGAUGUACCG | – | – | 175 | 8.44 |
| AGGCGGAAAGUCAGGAUAUCUUGACCAAAGGGUUGAGAGAAGGGACAUGAGGAUCACCCAUGUGGCGACCGCCA | 37.5 | 67.9 | – | – |
| AGGCGUAAGACAGGAUAUAGGCAGCGGGCUGGAAACGAAUACAAAGACAUGAGGAUCACCCAUGUCUAGAAGGGUCGUGGCGGG | 9.05 | 9.88 | – | – |
| AGGGAGUGAGGAUAUGCUGCUCGUCACUUGCGUGAUGAGUAGCAGAAGGUACAUGAGGAUCACCCAUGUAAAGA | 34.5 | 22.2 | – | – |
| AGGGUAUGAACAUGAGGAUCACCCAUGUACCAGGAAACGAAUGAGGAUAUCGAUAGCAAAGCUAUCGAGAAGGCAUGGGACCCU | – | – | 318 | 62.2 |
| AGGUACAUGAGGAUCACCCAUGUAAGAGCCCUCAUGCGAUGUAGAAGGAUAAUGCGAGAAGUGCUAUAGGAUAUACAUGAGAAA | 140 | 143 | – | – |
| AGGUAGCAAGGAUAUACAACUUUGGGCACUGCCUCUUGGAGACAUGAGGAUCACCCAUGUAGAAGGUGCAGGCC | 13.2 | 33.9 | – | – |
| AGGUAGCAAGGAUAUACAUGAGGAUCACCCAUGUAAAUGCACGUUUAGGCCCUGCUAUGUAGAAGGUGCACCCG | 17.3 | 16.8 | – | – |
| AGGUCGUGAGGAUAUCGUCCCGUGAGCAGUAGUUGCGCGGGUGAGAAGGCACAUGAGGAUCACCCAUGUCAUCC | 24.9 | 74.4 | – | – |
| AGGUGUAGAGGAUAUUCAUUCUUCCACAUGAGGAUCACCCAUGUCCUGGUCACCAAGGACGGAGAAGGCUACACCA | 70.2 | 38.1 | – | – |
| AGUAAACAUGAGGAUCACCCAUGUGGUGGCCCAUGAGGAUAUCCAUGCGCAAUACGCAUAGGAGAAGGCAUAGCCA | – | – | 62 | 123 |
| AGUAACAGAGGAUAUACUAUUUUAUGUGUUUGUUGUUUUAAACAUGAGGAUCACCCAUGUAGAAGGCUGAAUAA | 21.4 | 24.1 | – | – |
| AGUAACAGAGGAUAUACUGUUUUAUGUGUUUAUUGUUUUAAACAUGAGGAUCACCCAUGUAGAAGGCUGAAUAA | 30.9 | 26.9 | – | – |
| AGUAACAUACUCAACAUGAGGAUCACCCAUGUACUCUCAUGUAAGGAUAUACAAUCGUAUUGAUAGUAGAAGGUACCAAUUAAG | – | – | 845 | 685 |
| AGUAAGAUGCAGAAGGUGUCAGCGAGAGCUGCGACAUGAGGAUCACCCAUGUGUCGGUGACGACGCAAGGAUAUGCAUCUUACA | – | – | 138 | 56.6 |
| AGUAAGAUGCAGAAGGUGUUAGCUAGAGCUACGACAUGAGGAUCACCCAUGUACUAGAAAACGUACAAGGAUAUGCAUCUUACA | – | – | 7.36 | 5.98 |
| AGUAAGCUUGAGAAGGUGAAGUGGAAACAUGAGGAUCACCCAUGUAUUAGGAAGCCUGGUUUUGUCAAGGAUAUCGGGUUUACA | – | – | 12.2 | 12.6 |
| AGUACACAUGAGGAUCACCCAUGUGAGGAUAUCGAUGUCCCAGGGCGGGUGCGGGACUCGAGAAGGCACUUGGU | 47 | 154 | – | – |
| AGUACAUCAGGAUAUACAUGGAAGAUCAUUAUGACCCAUCUACAUGAGGAUCACCCAUGUAGAAGGGAUGUACA | 24.6 | 16.9 | – | – |
| AGUAGUUCAGGAUAUGAUGUAUGUUACAUGAGGAUCACCCAUGUAGGUCCUGGAAAUGUAUCAGAAGGGAAUAUCU | 108 | 111 | – | – |
| AGUAUGAUCCAGAAGGACAUAUGACCAAGACGAAACAUGAGGAUCACCCAUGUAGGAUAUGGAUCAUACAGGAUCGUGAGAUCA | 6.14 | 12 | – | – |
| AGUAUGCACGCAGGAUAUACAUGAGGAUCACCCAUGUGGAACAGUGUAGUACUAGUUGAUCCUCAGUAGAAGGGCGGUCGAAUA | 44.2 | 56.6 | – | – |
